Assay results pooled from the literature.
Protocols differ between the studies behind these lines.
OPRD1: Delta-type opioid receptor (OPRD1, Homo sapiens, UniProt P41143)
SLC22A11: Solute carrier family 22 member 11 (SLC22A11, Homo sapiens, UniProt Q9NSA0)
RIOK1: Serine/threonine-protein kinase RIO1 (RIOK1, Homo sapiens, UniProt Q9BRS2)
CD209: CD209 antigen (CD209, Homo sapiens, UniProt Q9NNX6)

SMILES | target | assay | setting | measurement | result
CCN1/C(=C/C(C)=O)Sc2ccc(F)cc21 | OPRD1 | ligand displacement, radioligand | 10 µM | inhibition | 0.37%
Cc1cc(O)c(-c2ccc([C@@H](C)CN(C)C)cc2)c2c1[nH]c(=O)c1sccc12 | Serine/threonine-protein kinase Nek8 (NEK8, Homo sapiens, UniProt Q86SG6) | enzyme activity, inhibitor | 0.1 µM | inhibition | 4.95%
C1=C/COCc2cc(ccc2OCCN2CCCC2)Nc2nccc(n2)-c2cccc(c2)COC/1 | Tyrosine-protein kinase ITK/TSK (ITK, Homo sapiens, UniProt Q08881) | cell-free assay | 0.1 µM | remaining signal | 90%
C#Cc1cc(-c2cc(Nc3nc(N[C@@H](C)c4ccc(F)cn4)ncc3Cl)n[nH]2)ccc1C=O | Serine/threonine-protein kinase SIK2 (SIK2, Homo sapiens, UniProt Q9H0K1) | enzyme activity, inhibitor | 0.2 µM | inhibition | 97.4%
CN(CCOc1ccc(CC2SC(=O)NC2=O)cc1)c1ccccn1 (stereo not drawn) | SLC22A11 | transporter uptake, inhibitor | 25 µM | inhibition | 94.1%
CCCCC(=O)Nc1ccc(-c2ccc3ncn(CCC)c(=O)c3c2)cn1 | RIOK1 | binding, competition with immobilised ligand | 0.5 µM | remaining binding | 100%
O=C(ON1C(=O)CCC1=O)c1cc(C(F)(F)F)cc(C(F)(F)F)c1 | CD209 | cell-free assay, inhibitor | pH 7.4 | kinact/KI | 91.7 M⁻¹ s⁻¹
NC/C(=C\F)COc1cccc(Cn2c(=S)[nH]c(=O)c3[nH]cnc32)c1 | Diamine oxidase [copper-containing] (AOC1, Homo sapiens, UniProt P19801) | enzyme activity, inhibitor | 1 µM | inhibition | 2.46%
Cc1cc(F)cc2c(CCC(=O)N[C@@H]3C(=O)NC[C@H]3O)c(-c3ccc(F)cc3)[nH]c12 | OPRD1 | cell-free assay | 10 µM | inhibition | 1%
CCCCNc1ccc(C(=O)OCCN(C)C)cc1 | SLC22A11 | transporter uptake, inhibitor | 25 µM | inhibition | 80.3%
C[C@]1(O)CCCN(c2nc(Nc3ccc(S(=O)(=O)N[C@H]4CC[C@H](CN5CCN(c6ccc(C7CCC(=O)NC7=O)cc6F)CC5)CC4)cc3Cl)ncc2C(F)(F)F)C1 (stereo partly drawn) | RIOK1 | binding, competition with immobilised ligand | 1 µM | remaining binding | 88%
O=C(N/N=C/c1ccc([N+](=O)[O-])o1)c1cc([N+](=O)[O-])cc([N+](=O)[O-])c1O | SLC22A11 | transporter uptake, inhibitor | 25 µM | inhibition | 78.3%
COc1c(Nc2cc(C(F)(F)F)cc(C(F)(F)F)c2)c(=O)c1=O | CD209 | cell-free assay, inhibitor | pH 7.4 | kinact/KI | 0.916 M⁻¹ s⁻¹
O=C(O)CCc1nc(-c2ccccc2)c(-c2ccccc2)o1 | SLC22A11 | transporter uptake, inhibitor | 25 µM | inhibition | 81.6%
Cc1cc(S(=O)(=O)N[C@H]2CC[C@H](CN3CCN(c4ccc(C5CCC(=O)NC5=O)cc4F)CC3)CC2)ccc1Nc1ncc(C(F)(F)F)c(N2CCC[C@](C)(O)C2)n1 (stereo partly drawn) | STE20-like serine/threonine-protein kinase (SLK, Homo sapiens, UniProt Q9H2G2) | binding, competition with immobilised ligand | 1 µM | remaining binding | 55%
COc1ccc2oc(-c3ccc4nc(N)oc4c3)c/c(=N\c3ccccc3NC(=O)CCN)c2c1 | Misshapen-like kinase 1 (MINK1, Homo sapiens, UniProt Q8N4C8) | binding | 1 µM | remaining binding | 103%
CC(C)n1c(/C=C/C(O)CC(O)CC(=O)O)c(-c2ccc(F)cc2)c2ccccc21 (stereo not drawn) | SLC22A11 | transporter uptake, inhibitor | 25 µM | inhibition | 82%
C[C@]1(O)CCCN(c2nc(Nc3ccc(S(=O)(=O)N[C@H]4CC[C@H](CN5CCN(c6ccc(C7CCC(=O)NC7=O)cc6F)CC5)CC4)cc3F)ncc2C(F)(F)F)C1 (stereo partly drawn) | RIOK1 | binding, competition with immobilised ligand | 1 µM | remaining binding | 100%
